Calls of active or inactive are those of the source. The rule behind the calls is not given here.
What was measured:
Plasmodium falciparum [1] = experiment: Antimalarial activity against chloroquine-sensitive Plasmodium falciparum 3D7 assessed as reduction in parasite growth at 40 uM incubated for 72 hrs by DAPI staining based fluorescence assay; assay type: functional, organism-based
Procedure, shortened: (§1)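 Asexual P. falciparum 3D7 growth read by a high-content imaging assay. Each compound was tested at one concentration: 20 μM for line 1 and 40 μM for line 2. The value is percentage growth inhibition. The 20 μM values are the mean of at least two independent measurements.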

Plasmodium falciparum [2] = experiment: Antimalarial activity against chloroquine-resistant Plasmodium falciparum Dd2 assessed as reduction in parasite growth at 40 uM incubated for 72 hrs by DAPI staining based fluorescence assay; assay type: functional, organism-based
Procedure, shortened: (§2)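 P. falciparum Dd2 (chloroquine-resistant) growth read by high-content imaging. Isolates were screened at a single 40 μM concentration, and some were also given at 20 μM. Values are percentage growth inhibition, as the mean of at least two independent measurements.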

Plasmodium falciparum [3] = experiment: Antimalarial activity against chloroquine-sensitive Plasmodium falciparum 3D7 assessed as reduction in parasite growth at 20 uM incubated for 72 hrs by DAPI staining based fluorescence assay; assay type: functional, organism-based; procedure, shortened: as §1
Plasmodium falciparum [4] = experiment: Antimalarial activity against chloroquine-resistant Plasmodium falciparum Dd2 assessed as reduction in parasite growth at 20 uM incubated for 72 hrs by DAPI saining based fluorescence assay; assay type: functional, organism-based; procedure, shortened: as §2
Hepacivirus hominis [5] = experiment: Inhibition of (CAG)33/FF/HCV/Ren.pA51 mRNA cap-dependent translation assessed as reduction in firefly level at […] after 60 mins by dual luciferase reporter gene assay
Hepacivirus hominis [6] = experiment: Inhibition of (CAG)33/FF/HCV/Ren.pA51 mRNA cap-independent translation assessed as reduction in renilla level at […] after 60 mins by dual luciferase reporter gene assay
[7] = Cytotoxicity against HEK293 cells assessed as growth inhibition at 40 uM relative to control; assay type: cell-based; settings: human, read-out: GI
Plasmodium falciparum [8] = experiment: Antimalarial activity against chloroquine-sensitive Plasmodium falciparum 3D7 assessed as reduction in parasite rowth incubated for 72 hrs by DAPI staining based fluorescence assay; assay type: functional, organism-based; settings: 3D7, 72 h
Plasmodium falciparum [9] = experiment: Antimalarial activity against chloroquine-resistant Plasmodium falciparum Dd2 assessed as reduction in parasite growth incubated for 72 hrs by DAPI staining based fluorescence assay; assay type: functional, organism-based; settings: Dd2, 72 h
[10] = test system: Plasmodium falciparum 3D7; experiment: Selectivity ratio of IC50 for HEK293 cells to IC50 for antimalarial activity against Plasmodium falciparum 3D7; settings: human, HEK293 cells versus Plasmodium falciparum 3D7
HEK293 = experiment: Cytotoxicity against HEK293 cells; assay type: cell-based; settings: Homo sapiens

C[C@@](O)(COC(=O)/C=C/c1ccccc1)[C@H](O)COC(=O)c1ccccc1
Activity (Plasmodium falciparum [1]): inactive
Activity (Plasmodium falciparum [2]): inactive

O=C1C[C@@H](c2ccccc2)Oc2c(Cc3ccccc3O)c(O)cc(O)c21
Activity (Plasmodium falciparum [3]): Active
Activity (Plasmodium falciparum [4]): Active

COC(=O)/C=C/C(=O)C[C@H](O)COC(=O)c1ccccc1
inhibition (Hepacivirus hominis [5]): inactive
inhibition (Hepacivirus hominis [6]): inactive
inhibition at 40 µM [7]: 100%
IC50 (Plasmodium falciparum [8]): 1.4 µM
IC50 (Plasmodium falciparum [9]): 4.1 µM

O=C1C[C@@H](c2ccccc2)Oc2cc(O)c(Cc3ccccc3O)c(O)c21
Activity (Plasmodium falciparum [3]): Active
Activity (Plasmodium falciparum [4]): Active

CC(=O)O[C@@H](/C=C1/C=CC(=O)O1)COC(=O)c1ccccc1
IC50 (Plasmodium falciparum [8]): 4.8 µM
IC50 (Plasmodium falciparum [9]): 6.7 µM
selectivity ratio [10]: 3
IC50 (HEK293): 11.8 µM

O=C1C[C@@H](c2ccccc2)Oc2cc(O)c(Cc3cccc(O)c3O)c(O)c21
inhibition (Hepacivirus hominis [5]): inactive
inhibition (Hepacivirus hominis [6]): inactive
Activity (Plasmodium falciparum [3]): Active
Activity (Plasmodium falciparum [4]): Active

O=C1C[C@@H](c2ccccc2)Oc2c(Cc3cccc(O)c3O)c(O)c(Cc3cccc(O)c3O)c(O)c21
inhibition (Hepacivirus hominis [5]): inactive
Activity (Plasmodium falciparum [1]): inactive
inhibition (Hepacivirus hominis [6]): inactive
Activity (Plasmodium falciparum [2]): inactive

O=C1C=C/C(=C/[C@H](O)CO)O1
IC50 (Plasmodium falciparum [8]): 10.5 µM

CC(C)=CCC[C@@H](C)[C@H]1C[C@H](O)[C@@]2(C)C3=CC[C@H]4C(C)(C)[C@@H](O)CC[C@]4(C)C3=CC[C@]12C
Activity (Plasmodium falciparum [1]): inactive
Activity (Plasmodium falciparum [2]): inactive

O=C1C=C/C(=C/[C@H](O)COC(=O)c2ccccc2)O1
inhibition (Hepacivirus hominis [5]): inactive
inhibition (Hepacivirus hominis [6]): inactive
IC50 (Plasmodium falciparum [8]): 3.7 µM

O=C1C[C@@H](c2ccccc2)Oc2c(Cc3ccccc3O)c(O)c(Cc3ccccc3O)c(O)c21 [DICHAMANETIN]
inhibition at 40 µM [7]: 75%
IC50 (Plasmodium falciparum [8]): 9.3 µM
IC50 (Plasmodium falciparum [9]): 6.7 µM

O=c1cc(-c2ccccc2)oc2c(Cc3cccc(O)c3O)c(O)cc(O)c12
inhibition (Hepacivirus hominis [5]): inactive
inhibition (Hepacivirus hominis [6]): inactive
Activity (Plasmodium falciparum [3]): Active
Activity (Plasmodium falciparum [4]): Active

O=c1cc(-c2ccccc2)oc2cc(O)cc(O)c12
inhibition (Hepacivirus hominis [5]): inactive
inhibition (Hepacivirus hominis [6]): inactive
Activity (Plasmodium falciparum [3]): Active
Activity (Plasmodium falciparum [4]): Active

O=C1C[C@@H](c2ccccc2)Oc2cc(O)cc(O)c21
Activity (Plasmodium falciparum [1]): inactive
Activity (Plasmodium falciparum [2]): inactive

— ChEMBL document CHEMBL4602686, “A Meroisoprenoid, Heptenolides, and C-Benzylated Flavonoids from Sphaerocoryne gracilis ssp. gracilis” (J Nat Prod, 2020)
